The text below walks through data of ChEMBL document CHEMBL1914356, “Maslinic acid derivatives induce significant apoptosis in b16f10 murine melanoma cells” (2011).

Assay [1] has as its system B16-F10. Put plainly: Induction of apoptosis in mouse B16F10 cells assessed as necrotic cells at 30 uM after 24 hrs using annexin V-FITC/propidium iodide staining by flow cytometry. Format: functional. The gist of the method:
(§1)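 B16-F10 cells grown in DMEM with 4 mM L-glutamine, 1 mM pyruvate, 4.5 g/L glucose and 10% FBS. 300,000 cells/well were plated, then treated in DMSO after 24 h. Vehicle and medium-alone controls were included. Cells were detached with EDTA-trypsin, PBS-washed and set at 1 × 10^6 cells/mL in binding buffer. Annexin V-FITC/PI staining ran 15 min at room temperature in the dark, followed by flow cytometry within 1 h.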

Assay [2] concerns B16-F10. Put plainly: Induction of apoptosis in mouse B16F10 cells assessed as early/late apoptotic cells at 30 uM after 24 hrs using annexin V-FITC/propidium iodide staining by flow cytometry. Format: functional. The gist of the method: as §1
For assay [3], the system named is B16-F10. Put plainly: Induction of apoptosis in mouse B16F10 cells assessed as total apoptosis at 20 uM after 48 hrs using annexin V-FITC/propidium iodide staining by flow cytometry. It is filed as functional, cell-based. In short, it runs like this: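 B16-F10 cells in DMEM/10% FBS were plated at 300,000 cells/well, then treated 24 h later, in duplicate, in DMSO at […] for 24 or 48 h. Vehicle and medium controls were included. Annexin V-FITC/PI staining ran 15 min at room temperature in the dark. Total apoptosis (early + late) was read by flow cytometry as mean ± SD from two independent experiments.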

SMILES strings stand for the structures. Activity calls are given as the source filed them. No cut-off for these calls is given here.

Regarding `COC(=O)[C@]12CCC(C)(C)C[C@H]1C1=CC[C@@H]3[C@@]4(C)C[C@H](OC(C)=O)[C@@H](O)C(C)(C)[C@@H]4CC[C@@]3(C)[C@]1(C)CC2`, the Activity in the assay on B16-F10 [1] is listed as less than 10%.

On to `CC1(C)CC[C@]2(CO)CC[C@]3(C)C(=CC[C@@H]4[C@@]5(C)C[C@@H](O)[C@H](O)C(C)(C)[C@@H]5CC[C@]43C)[C@@H]2C1`, for which the Activity in the assay on B16-F10 [1] was less than 10%.

As for `CC(=O)O[C@@H]1C[C@]2(C)[C@H]3CC=C4[C@@H]5CC(C)(C)CC[C@]5(C(=O)O)CC[C@@]4(C)[C@]3(C)CC[C@H]2C(C)(C)[C@H]1OC(C)=O`, in the assay with B16-F10 [1], the Activity is listed as less than 10%.

Turning to `C=C1C[C@]2(C)[C@H]3CC=C4[C@@H]5CC(C)(C)CC[C@]5(C(=O)OC)CC[C@@]4(C)[C@]3(C)CC[C@H]2C(C)(C)[C@H]1OC(C)=O`, in the assay on B16-F10 [1], the Activity is given as less than 10%.

Take `CC(=O)O[C@H]1CC[C@]2(C)[C@H]3C=C[C@]45OC(=O)[C@@]6(CCC(C)(C)C[C@H]64)CC[C@@]5(C)[C@]3(C)CC[C@H]2C1(C)C`: the Activity with B16-F10 [1] is listed as less than 10%.

Consider `C=C1C2CC3[C@@]4(C)CC[C@H](OC(C)=O)C(C)(C)C4CC[C@@]3(C)C2=CC[C@@]2(C(=O)OC)CCC(C)(C)CC12` (some centres undefined), for which, in the assay on B16-F10 [1], the Activity is given as less than 10%.

Consider `CC1(C)CC[C@]2(C(=O)O)CC[C@]3(C)C(=CC[C@@H]4[C@@]5(C)CC(=O)[C@H](O)C(C)(C)[C@@H]5CC[C@]43C)[C@@H]2C1`, for which the values for the Activity in the assay with B16-F10 [1] and with B16-F10 [2] were less than 10% and 80%, respectively. Further, the outcome with B16-F10 [3] was Active.

For `CC1(C)CC[C@]2(CO)CC[C@]3(C)C(=CC[C@@H]4[C@@]5(C)C[C@H](O)[C@H](O)C(C)(C)[C@@H]5CC[C@]43C)[C@@H]2C1`, the Activity in the assay with B16-F10 [1] is listed as less than 10%.

Turning to `COC(=O)[C@]12CCC(C)(C)C[C@H]1C1=CC[C@@H]3[C@@]4(C)C=CC(=O)C(C)(C)[C@@H]4CC[C@@]3(C)[C@]1(C)CC2`, the Activity in the assay on B16-F10 [1] is on record as less than 10%.

In the case of `CC1(C)CC[C@]2(CO)CC[C@]3(C)[C@](O)([C@H](O)C=C4[C@@]5(C)CC[C@H](O)C(C)(C)[C@@H]5CC[C@]43C)[C@@H]2C1`, the Activity with B16-F10 [1] is less than 10%.

On to `CC1(C)CC[C@]2(CO)CC[C@]3(C)C(=CC[C@@H]4[C@@]5(C)C[C@H]6OC(C)(C)O[C@@H]6C(C)(C)[C@@H]5CC[C@]43C)[C@@H]2C1`, for which, in the assay on B16-F10 [1], the Activity is reported as less than 10%.

With `C=C1CC[C@H]2C(C)(C)[C@@H](OC(C)=O)CC[C@]2(C)/C1=C/CC1=C(C)CCC2(C(=O)OC)CCC(C)(C)C[C@@H]12` (single isomer, unassigned), the Activity with B16-F10 [1] was less than 10%.

For the compound `CC1(C)CC[C@]2(CN=[N+]=[N-])CC[C@]3(C)C(=CC[C@@H]4[C@@]5(C)C[C@@H](O)[C@H](O)C(C)(C)[C@@H]5CC[C@]43C)[C@@H]2C1`, the Activity in the assay with B16-F10 [1] is on record as less than 10%.

Consider `CC1(C)CC[C@]2(C(=O)O)CC[C@]3(C)C(=CC[C@@H]4[C@@]5(C)C[C@@H](O)[C@H](O)C(C)(C)[C@@H]5CC[C@]43C)[C@@H]2C1`, for which the result in the assay on B16-F10 [3] was Active.

On to `C=C1CC[C@H]2C(C)(C)CCC[C@]2(C)/C1=C/CC1=C(C)CCC2(C(=O)OC)CCC(C)(C)C[C@@H]12` (single isomer, unassigned), for which the Activity in the assay with B16-F10 [1] is recorded as less than 10%.

Turning to `CC1(C)CC[C@]2(CN)CC[C@]3(C)C(=CC[C@@H]4[C@@]5(C)C[C@@H](O)[C@H](O)C(C)(C)[C@@H]5CC[C@]43C)[C@@H]2C1`, the Activity in the assay with B16-F10 [1] is listed as less than 10%.

For the compound `COC(=O)[C@]12CCC(C)(C)C[C@H]1C1=CC[C@@H]3[C@@]4(C)C[C@@H](C=O)C(C)(C)[C@@H]4CC[C@@]3(C)[C@]1(C)CC2`, the Activity in the assay on B16-F10 [1] was less than 10%.

As for `CC1(C)CC[C@]2(C(=O)OCc3ccccc3)CC[C@]3(C)C(=CC[C@@H]4[C@@]5(C)C=C(O)C(=O)C(C)(C)[C@@H]5CC[C@]43C)[C@@H]2C1`, the Activity was less than 10% in the assay with B16-F10 [1] and 80% with B16-F10 [2]. The outcome in the assay on B16-F10 [3] was Active.

As to `COC(=O)C12CCC(C)=C(/C=C\C3=C(C)CC[C@H]4C(C)(C)[C@@H](OC(C)=O)CC[C@]34C)[C@@H]1CC(C)(C)CC2` (single isomer, unassigned), the Activity in the assay on B16-F10 [1] is given as less than 10%.

`COC(=O)C12CCC(C)=C(/C=C\C3=C(C)CC[C@H]4C(C)(C)[C@@H](O)CC[C@]34C)[C@@H]1CC(C)(C)CC2` (single isomer, unassigned): the Activity in the assay on B16-F10 [1] is on record as less than 10%.

For the compound `CC(=O)O[C@H]1CC[C@]2(C)[C@H]3C[C@H](O)[C@]45OC(=O)[C@@]6(CCC(C)(C)C[C@H]64)CC[C@@]5(C)[C@]3(C)CC[C@H]2C1(C)C`, the Activity in the assay on B16-F10 [1] is given as less than 10%.

Consider `CC1(C)CC[C@]2(C(=O)O)CC[C@]3(C)C(=CC[C@@H]4[C@@]5(C)CC[C@H](O)C(C)(C)[C@@H]5CC[C@]43C)[C@@H]2C1` [OLEANOLIC_ACID], for which the Activity in the assay with B16-F10 [1] is reported as less than 10%.

For the compound `CC1(C)CC[C@]2(C(=O)OCc3ccccc3)CC[C@]3(C)C(=CC[C@@H]4[C@@]5(C)C[C@H](O)[C@H](O)C(C)(C)[C@@H]5CC[C@]43C)[C@@H]2C1` [BENZYL AUGUSTATE], the Activity in the assay on B16-F10 [1] is less than 10%; in the assay with B16-F10 [2], 80%. In addition, the outcome in the assay on B16-F10 [3] was Active.

For `COC(=O)[C@]12CCC(C)(C)C[C@H]1[C@@](O)(/C=C\[C@@]13O[C@]1(C)CC[C@H]1C(C)(C)CCC[C@@]13C)[C@](C)(O)CC2`, the Activity with B16-F10 [1] is recorded as less than 10%.

Turning to `CC(=O)O[C@H]1CC[C@]2(C)C3=CC(=O)[C@]45OC(=O)[C@@]6(CCC(C)(C)C[C@H]64)CC[C@@]5(C)[C@]3(C)CC[C@H]2C1(C)C`, in the assay with B16-F10 [1], the Activity was less than 10%.

For `COC(=O)[C@]12CCC(C)(C)C[C@H]1C1=CC[C@@H]3[C@@]4(C)C[C@@H](OC(C)=O)C(=O)C(C)(C)[C@@H]4CC[C@@]3(C)[C@]1(C)CC2`, the Activity with B16-F10 [1] is less than 10%.

Turning to `Cc1ccc(S(=O)(=O)OC[C@]23CCC(C)(C)C[C@H]2C2=CC[C@@H]4[C@@]5(C)C[C@H]6OC(C)(C)O[C@@H]6C(C)(C)[C@@H]5CC[C@@]4(C)[C@]2(C)CC3)cc1`, in the assay with B16-F10 [1], the Activity is on record as less than 10%.

In the case of `CC1(C)CC[C@]2(C(=O)O)CC[C@]3(C)C(=CC[C@@H]4[C@@]5(C)C[C@H](O)[C@H](O)C(C)(C)[C@@H]5CC[C@]43C)[C@@H]2C1` [AUGUSTIC ACID], in the assay with B16-F10 [1], the Activity is less than 10%.

Consider `CC1(C)CC[C@]2(C(=O)O)CC[C@]3(C)C(=CC[C@@H]4[C@@]5(C)C=C(O)C(=O)C(C)(C)[C@@H]5CC[C@]43C)[C@@H]2C1`, for which the figures for the Activity in the assay with B16-F10 [1] and in the assay with B16-F10 [2] were less than 10% and 80%, respectively. Besides, the outcome in the assay with B16-F10 [3] was Active.

As for `CC(=O)O[C@@H]1C[C@]2(C)[C@H]3CC=C4[C@@H]5CC(C)(C)CC[C@]5(C(N)=O)CC[C@@]4(C)[C@]3(C)CC[C@H]2C(C)(C)[C@H]1OC(C)=O`, the Activity in the assay on B16-F10 [1] is given as less than 10%.

As for `CC1(C)CC[C@]2(C(=O)O)CC[C@]3(C)C(=CC[C@@H]4[C@@]5(C)C[C@@H](O)[C@H](O)C(C)(C)[C@@H]5CC[C@]43C)[C@@H]2C1` [MASLINIC ACID], the Activity in the assay on B16-F10 [1] was less than 10%.
